How the values were obtained:
H9 = test: Cytotoxicity against human H9 cells; format: cell-based
[1] = Therapeutic index, ratio of IC50 for human H9 cells to EC50 for HIV1 3B; format: cell-based; conditions: read-out: Ratio IC50/EC50
[2] = test system: Human immunodeficiency virus 1; test: Antiviral activity against HIV1 3B infected in human H9 lymphocytes; format: functional, organism-based; conditions: Human immunodeficiency virus 1, 3B
[3] = test system: Human immunodeficiency virus 1; test: Antiviral activity against HIV1 BAL 92US657 isolate of subtype B with R5 tropism in human PBMC cells assessed as inhibition of p24 antigen production after 7 days by ELISA; conditions: Human immunodeficiency virus 1, BAL, 168 h
[4] = test system: Human immunodeficiency virus 1; test: Antiviral activity against HIV1 BAL 93MW959 isolate of subtype C with R5 tropism in human PBMC cells assessed as inhibition of p24 antigen production after 4 days by ELISA; format: functional, organism-based; conditions: Human immunodeficiency virus 1, BAL, 96 h
[5] = Selectivity index, ratio of CC50 for human MT2 cells to EC50 for HIV1 3B; format: toxicity, cell-based; conditions: read-out: Ratio CC50/EC50
[6] = test system: Human immunodeficiency virus 1; test: Antiviral activity against HIV1 BAL BCF02 isolate of group O with R5 tropism in human PBMC cells assessed as inhibition of p24 antigen production after 4 days by ELISA; format: functional, organism-based; conditions: Human immunodeficiency virus 1, BAL, 96 h
PBMC = test: Cytotoxicity against human PBMC after 4 days by XTT assay; format: cell-based; conditions: 96 h
Rattus norvegicus [7] = test: Half life in Sprague-Dawley rat at 20 mg/kg, intragastric gavage; format: ADME, organism-based; parameters: dose 20 mg/kg, route intragastric; conditions: in vivo, po
How it was run: (§1)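 Male Sprague-Dawley rats (180–200 g), n = 3, given 2 mg/kg i.v. or 20 mg/kg i.g. in 10% PEG400. Blood taken at 0–720 min, plasma stored at −20 °C. Plasma extracted by acetonitrile protein precipitation and analysed by LC-MS/MS against 5–5000 ng/mL standards. Non-compartmental analysis; F = dose-normalized oral AUC(0–t)/i.v. AUC(0–t). Mean ± SD.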

[8] = test system: Human immunodeficiency virus 1; test: Antiviral activity against multidrug-resistant HIV1 with reverse transcriptase 41L, 74V, 184V, 210W, 215Y, ins SS, 98G mutation infected in human MT2 cells assessed as inhibition of p24 antigen production after 4 days by ELISA; format: functional, organism-based; conditions: Human immunodeficiency virus 1, MT2, 96 h
How it was run: (§2)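 MT-2 cells (1 × 10⁴) infected with HIV-1 (100 TCID50) in RPMI 1640 + 10% FBS with graded compound concentrations overnight; supernatant then replaced with compound-free medium. Day 4 post-infection supernatant lysed with 5% Triton X-100; p24 quantified by sandwich ELISA (HIVIG capture, anti-p24 mAb, TMB, A450) against recombinant p24 standard. Triplicate; EC50 from % inhibition of p24.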

Rattus norvegicus [9] = test: Volume of distribution in Sprague-Dawley rat at 20 mg/kg, intragastric gavage; format: ADME, organism-based; parameters: dose 20 mg/kg, route intragastric; conditions: in vivo, po; how it was run: as §1
[10] = test system: Human immunodeficiency virus 1; test: Antiviral activity against multidrug-resistant HIV1 with reverse transcriptase 41L, 67N, 210W, 215Y, 184V, 103N mutation infected in human MT2 cells assessed as inhibition of p24 antigen production after 4 days by ELISA; format: functional, organism-based; conditions: Human immunodeficiency virus 1, MT2, 96 h; how it was run: as §2
[11] = test system: Human immunodeficiency virus 1; test: Antiviral activity against HIV1 92UG001 isolate of subtype D with X4R5 tropism in human PBMC cells assessed as inhibition of p24 antigen production after 4 days by ELISA; format: functional, organism-based; conditions: Human immunodeficiency virus 1, PBMC, 96 h
[12] = Ratio of EC50 for multidrug-resistant HIV1 with reverse transcriptase 41 L, 67N, 210W, 215Y, 184V, 103N mutation to EC50 for wild type HIV1 3B; format: functional
How it was run: (§3)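 Fold change: EC50 against each multi-RT-resistant strain divided by EC50 against wild-type HIV-1 IIIB, both measured by p24 ELISA in MT-2 cells (4-day infection, triplicate).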

MT4 = test: Cytotoxicity against human MT4 cells after 4 days by XTT assay; format: cell-based; conditions: mt4, 96 h
How it was run: (§4)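 Cells (5 × 10⁵/mL) incubated with graded compound at 37 °C for 4 days, then XTT (1 mg/mL) with 0.02 µM PMS added. A450 read after 4 h; CC50 by CalcuSyn. Triplicate.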

[13] = Volume of distribution in Sprague-Dawley rat at 2 mg/kg, iv; format: ADME, organism-based; parameters: dose 2 mg/kg, route intravenous; conditions: in vivo; how it was run: as §1
[14] = test system: Human immunodeficiency virus 1; test: Antiviral activity against HIV1 BAL 93MW959 isolate of subtype C with R5 tropism in human PBMC cells assessed as inhibition of p24 antigen production after 7 days by ELISA; conditions: Human immunodeficiency virus 1, BAL, 168 h
Rattus norvegicus [15] = test: Bioavailability in Sprague-Dawley rat at 20 mg/kg, intragastric gavage; format: ADME, organism-based; conditions: in vivo, po; how it was run: as §1
[16] = Ratio of EC50 for multidrug-resistant HIV1 with reverse transcriptase 41L, 74V, 184V, 210W, 215Y, ins SS, 98G mutation to EC50 for wild type HIV1 3B; format: functional; how it was run: as §3
MT2 = test: Cytotoxicity against human MT2 cells after 4 days by XTT assay; format: cell-based; conditions: mt2, 96 h; how it was run: as §4
[17] = Ratio of EC50 for multidrug-resistant HIV1with reverse transcriptase clone 7324-1 to EC50 for wild type HIV1 3B; format: functional; how it was run: as §3
[18] = test system: Human immunodeficiency virus 1; test: Antiviral activity against multidrug-resistant HIV1 with reverse transcriptase clone 7324-1 infected human MT2 cells assessed as inhibition of p24 antigen production after 4 days by ELISA; format: functional, organism-based; conditions: Human immunodeficiency virus 1, MT2, 96 h; how it was run: as §2
[19] = Clearance in Sprague-Dawley rat at 2 mg/kg, iv; format: ADME, organism-based; parameters: dose 2 mg/kg, route intravenous; conditions: in vivo; how it was run: as §1
[20] = Half life in Sprague-Dawley rat at 2 mg/kg, iv; format: ADME, organism-based; parameters: dose 2 mg/kg, route intravenous; conditions: in vivo; how it was run: as §1
[21] = test system: Human immunodeficiency virus 1; test: Antiviral activity against wild type HIV1 3B in human MT2 cells assessed as inhibition of p24 antigen production after 4 days by ELISA; format: functional, organism-based; conditions: Human immunodeficiency virus 1, 3B, MT2, 96 h
[22] = test system: Human immunodeficiency virus 1; test: Antiviral activity against HIV1 BAL RU570 isolate of subtype G with R5 tropism in human PBMC cells assessed as inhibition of p24 antigen production after 4 days by ELISA; format: functional, organism-based; conditions: Human immunodeficiency virus 1, BAL, 96 h
[23] = test system: Human immunodeficiency virus 1; test: Antiviral activity against HIV1 94UG103 isolate of subtype A with X4R5 tropism in human PBMC cells assessed as inhibition of p24 antigen production after 7 days by ELISA; conditions: Human immunodeficiency virus 1, PBMC, 168 h
[24] = test system: Human immunodeficiency virus 1; test: Antiviral activity against HIV Lai with X4 tropism infected human MT4 cells assessed as inhibition of p24 antigen production after 4 days by ELISA; format: functional, organism-based; conditions: Human immunodeficiency virus 1, M:B_Lai, MT4, 96 h
How it was run: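 1 × 10⁴ MT-4 cells infected with HIV-1 Lai (100 TCID50) in RPMI 1640/10% FBS with graded compound overnight. Medium then replaced with compound-free medium. Supernatant lysed with Triton X-100 on day 4 and p24 measured by sandwich ELISA (A450) against recombinant p24 standard. Triplicate; EC50 by CalcuSyn.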

Rattus norvegicus [25] = test: AUC (0 to t) in Sprague-Dawley rat at 2 mg/kg, iv; format: ADME, organism-based, Plasma; parameters: dose 2 mg/kg, route intravenous; conditions: in vivo; how it was run: as §1
[26] = Selectivity index, ratio of CC50 for human MT4 cells to EC50 for HIV1 Lai; format: toxicity, cell-based
How it was run: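 Ratio of XTT CC50 (4-day MT-4 exposure) to p24-ELISA EC50 against HIV-1 Lai in MT-4 cells.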

Rattus norvegicus [27] = test: AUC (0 to t) in Sprague-Dawley rat at 20 mg/kg, intragastric gavage; format: ADME, organism-based, Plasma; parameters: dose 20 mg/kg, route intragastric; conditions: in vivo, po; how it was run: as §1
[28] = test system: Human immunodeficiency virus 1; test: Antiviral activity against HIV1 3B with X4 tropism infected human MT2 cells assessed as inhibition of p24 antigen production after 4 days by ELISA; format: functional, organism-based; conditions: Human immunodeficiency virus 1, 3B, MT2, 96 h; how it was run: as §2
[29] = test system: Human immunodeficiency virus 1; test: Antiviral activity against HIV1 93BR020 isolate of subtype F with X4R5 tropism in human PBMC cells assessed as inhibition of p24 antigen production after 4 days by ELISA; format: functional, organism-based; conditions: Human immunodeficiency virus 1, PBMC, 96 h
[30] = Clearance in Sprague-Dawley rat at 20 mg/kg, intragastric gavage; format: ADME, organism-based; parameters: dose 20 mg/kg, route intragastric; conditions: in vivo, po; how it was run: as §1

Molecule `Cc1cc(=O)oc2c3c(ccc12)OC(C)(C)[C@H](OC(=O)[C@@]12CC[C@](C)(C(=O)O1)C2(C)C)[C@@H]3OC(=O)[C@@]12CC[C@](C)(C(=O)O1)C2(C)C` has an IC50 (H9) of 23.6 µM, a selectivity ratio [1] of 15700 and an EC50 [2] of 0.0015 µM.
`Cc1c(CC#N)c(=O)oc2c3c(ccc12)OC(C)(C)[C@H](OC(=O)[C@@]12CC[C@](C)(C(=O)O1)C2(C)C)[C@@H]3OC(=O)[C@@]12CC[C@](C)(C(=O)O1)C2(C)C` gave an EC50 [3] of 5.09 µM, an EC90 [3] of 9.22 µM and an EC90 [4] of 3.06 µM. For the same molecule, the selectivity ratio [5] was 86.1, the EC50 [6] was 9.92 µM and the EC90 [6] was 18.1 µM. It also gave a CC50 (PBMC) of over 150 µM, an IC50 (H9) of over 37 µM and a t1/2 (Rattus norvegicus [7]) of 2.78 h. The EC50 [8] was 0.43 µM, the Vd (Rattus norvegicus [9]) was 8.19 L/kg and the EC50 [10] was 1.81 µM. The EC50 [11] was 0.98 µM, the EC90 [11] was 5.23 µM and the Ratio EC50 [12] was 8.96. The CC50 (MT4) was over 100 µM, the Vd [13] was 2.34 L/kg and the EC50 [14] was 0.87 µM. For the same molecule, the F (Rattus norvegicus [15]) was 17.8%, the Ratio EC50 [16] was 2.13 and the CC50 (MT2) was 40.8 µM. For the same molecule, the selectivity ratio [1] was 15400, the Ratio EC50 [17] was 14.4 and the EC50 [18] was 3.93 µM. It also gave a clearance [19] of 10 mL/min/kg, a half-life [20] of 1.62 h and an EC50 [21] of 0.2 µM. It also gave an EC50 [2] of 0.0024 µM, an EC50 [22] of 3.27 µM and an EC90 [22] of 8.93 µM. It also gave an EC50 [23] of 0.84 µM, an EC90 [23] of 1.63 µM and an EC50 [24] of 1.51 µM. For the same molecule, the AUC (Rattus norvegicus [25]) was 195270.08 µg/L/min, the selectivity ratio [26] was over 66 and the AUC (Rattus norvegicus [27]) was 348067.29 µg/L/min. For the same molecule, the EC50 [28] was 0.47 µM, the EC50 [29] was 2.18 µM and the EC90 [29] was 3.76 µM. The CL/F [30] was 58 mL/min/kg.
In the case of `Cc1ccnc2c1NC(=O)c1cccnc1N2C1CC1` [NEVIRAPINE], the EC50 [8] is reported as over 14.8 µM, the EC50 [10] is reported as over 14.8 µM and the EC50 [18] is reported as over 14.8 µM.
With `Cc1c(CO)c(=O)oc2c3c(ccc12)OC(C)(C)[C@H](OC(=O)C12CCC(C)(C(=O)O1)C2(C)C)[C@@H]3OC(=O)C12CCC(C)(C(=O)O1)C2(C)C` (some centres not stated) the selectivity ratio [1] was 6220.

Source: ChEMBL document CHEMBL1151737, “Development and preclinical studies of broad-spectrum anti-HIV agent (3'R,4'R)-3-cyanomethyl-4-methyl-3',4'-di-O-(S)-camphanoyl-(+)-cis-khellactone (3-cyanomethyl-4-methyl-DCK)” (J Med Chem, 2008)
